The values below come from PubChem BioAssay AID449755 (Broad Institute, 2010).

Records with an inconclusive call do not appear. Active and inactive are the calls of the source.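 How the source made its calls: active means compounds raising caspase signal whose fitted AC50 is at most ten times the top tested dose; inconclusive means flat fit with 30 to 70% activity, or failed fit; inactive means the rest.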

As usually defined, the AC50 is the concentration giving half of the maximal activity seen.

The test system of this test is HMC 1-8 low-A1 cells, caspase-3/7 luminescence, 3 h. The test can be described thus: caspase induction, A1-low human cancer line – cell-based, HMC 1-8 low A1, caspase luminescence, counter-screen for A1 inhibitor project, dose response (AID 449755). In short, it runs like this:
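Material: HMC 1-8 human cancer cells with low A1 expression / Amount: 2500 cells/well / Medium: RPMI-1640, 10% FBS / Dosing: compound delivered by pin transfer / Times: compound 3 h at 37 °C, detection 1 h RT / Detection: caspase-3/7 DEVD luminescence / Evaluation: caspase activation as non-A1 counterscreen signal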
For `Oc1ccc(/C=N/N2CCN(C3c4ccccc4-c4ccccc43)CC2)cc1O`, the AC50 is > 35 µM (inactive).

As for `CCOC(=O)/C=c1\s/c(=C\c2ccc(C(=O)OC)cc2)c(=O)n1CC(=O)Nc1ccccc1`, the AC50 was > 35 µM (inactive).

Turning to `COc1ccc(OC[C@@H](O)CNC(=O)c2cccc3c2C(=O)c2ccc(-c4ccc(F)cc4OCc4ccccc4)cc2S3(=O)=O)cc1`, the AC50 is > 35 µM (inactive).

Take `COc1ccc(C2CC(c3c(O)cc(C)oc3=O)=NCCS2)c(OC)c1` (stereo unspecified): the AC50 was > 35 µM (inactive).

As to `O=C(Oc1cccc(/C=N/Nc2nc(Nc3ccccc3)nc(N3CCOCC3)n2)c1)c1ccco1`, the AC50 was > 35 µM (inactive).

Regarding `Cc1ccc(C2(c3ccc(C)cc3)CC2C(=O)Nc2ccc([N+](=O)[O-])cc2O)cc1` (stereo unspecified), the AC50 is > 35 µM (inactive).

Consider `O=C(Nc1ccc([N+](=O)[O-])cc1)c1nc[nH]c1C(=O)NC1CCCCC1`, for which the AC50 is > 35 µM (inactive).

Regarding `CCc1nn(-c2cc(Oc3cccc4ccccc34)nc(-c3ccccc3)n2)c(N)c1C#N`, the AC50 was > 35 µM (inactive).

For `CCc1nnc(NC(=O)c2nc(S(=O)(=O)Cc3ccccc3)ncc2Cl)s1`, the AC50 is > 35 µM (inactive).

For the compound `COC(=O)CSc1nc(N)c2c3c(sc2n1)C(c1ccccc1)SC(c1ccccc1)C3` (stereo unspecified), the AC50 was > 35 µM (inactive).

With `O=C(c1ccc(COc2ccc3ccccc3c2)o1)N1N=C(C(F)F)CC1(O)C(F)F` (stereo unspecified), the AC50 is > 35 µM (inactive).

Regarding `COc1cc(C(=O)Nc2cc3c(cc2N2CCCCC2)n(C)c(=O)n3C)cc(OC)c1OC`, the AC50 was > 35 µM (inactive).

Take `COc1cc(NC(=O)c2ccccc2F)ccc1NC(=O)c1cc2ccccc2o1`: the AC50 was > 35 µM (inactive).

Regarding `COc1ccc(NC(=O)CSc2nc3ccc(Nc4nc(N5CCOCC5)nc(N5CCOCC5)n4)cc3s2)cc1`, the AC50 is > 35 µM (inactive).

For `CCS(=O)(=O)c1ncc(Cl)c(C(=O)Nc2ccccc2OC)n1`, the AC50 is > 35 µM (inactive).

In the case of `CCOC(=O)/C(=C\c1cccnc1)C(=O)c1cc(C(C)=O)c(Nc2ccccc2)s1`, the AC50 was > 35 µM (inactive).

Turning to `COc1ccc(NC(=O)c2cccc3c2C(=O)c2ccc(-c4ccc(F)cc4OCc4ccccc4)cc2S3(=O)=O)cc1`, the AC50 is > 35 µM (inactive).

Take `CCC(Sc1nc2cc3c(cc2c(=O)n1Cc1ccco1)OCO3)C(=O)Nc1cccc(OC)c1` (stereo unspecified): the AC50 was > 35 µM (inactive).

As for `COc1ccc(C=C2C=C(C(C)(C)C)C(=O)C(C(C)(C)C)=C2)cc1OC`, the half-maximal activity concentration (AC50) was 5.9 µM.

Regarding `CN(C)C/C=C(\c1ccc(Br)cc1)c1cccnc1`, the AC50 was > 35 µM (inactive).

On to `N#C/C(=C\c1ccc(OCc2ccccc2)cc1)C(=O)Nc1nc2c(s1)CCN(Cc1ccccc1)C2`, for which the AC50 is > 35 µM (inactive).

In the case of `O=C(CCl)N=c1sccn1Cc1ccccc1Cl`, the AC50 is > 35 µM (inactive).

On to `COc1ccc(N(C(=O)CCl)C(C(=O)NCCc2ccccc2)c2cccs2)cc1Cl` (stereo unspecified), for which the AC50 was > 35 µM (inactive).

In the case of `CCOC(=O)C1=C(c2ccccc2)O/C(=C(/C#N)C(F)(F)F)S1`, the AC50 is > 35 µM (inactive).

With `Cc1cccc(NC(=O)/C(C#N)=C/c2cn(CC(=O)NCc3ccco3)c3ccccc23)c1`, the AC50 was > 35 µM (inactive).

As for `CCc1nnc(NC(=O)CSc2nc(-c3ccccc3)cc(-c3ccc(F)cc3)c2C#N)s1`, the AC50 was > 35 µM (inactive).

`Cc1ccc(C(=O)COC(=O)c2ccc3c(c2)C(=O)N(c2cccc4ncccc24)C3=O)cc1`: the concentration at half-maximal activity (AC50) was 24.3 µM.

Take `O=C(COc1ccc(/C=N/NC(=O)c2cc3ccccc3o2)cc1Cl)Nc1ccccc1`: the half-maximal activity concentration (AC50) was 8.65 µM.

With `CC(C)c1cccc(-c2ccc3c(c2)S(=O)(=O)c2cccc(C(=O)NCc4ccccc4Cl)c2C3=O)c1`, the AC50 is > 35 µM (inactive).

Turning to `CCOC(=O)COc1ccccc1/C=C\[N+](=O)[O-]`, the AC50 was > 35 µM (inactive).

With `CC(C)N=c1scc(-c2ccco2)n1/N=C/c1ccc(O)c(O)c1`, the AC50 was > 35 µM (inactive).

`COc1ccccc1CCNC(C)CCc1ccc(O)cc1` (stereo unspecified): the AC50 was > 35 µM (inactive).

In the case of `O=C(COc1ccccc1[N+](=O)[O-])Nc1ccc(NC(=O)c2cc3ccccc3o2)cc1`, the half-maximal activity concentration (AC50) is 9.07 µM.

Regarding `COc1cc(/C=C(/C#N)C(=O)Nc2ccc(Cl)cc2)ccc1Oc1nc(Cl)ncc1F`, the AC50 is > 35 µM (inactive).

With `C=CC(=O)Nc1ccc(CN2C(=O)N(c3c(Cl)c(OC)cc(OC)c3Cl)Cc3cnc(NCCCCN(CC)CC)nc32)cc1`, the AC50 is > 35 µM (inactive).

`COc1ccc(S(=O)(=O)N2CC(O)CC2C(=O)OCC(=O)Nc2ccc(Cl)cn2)cc1` (stereo unspecified): the AC50 is > 35 µM (inactive).

As to `Cc1nn(Cc2ccc(Cl)cc2Cl)c(C)c1NC(=O)Cn1nc([N+](=O)[O-])c(Cl)c1C`, the AC50 was > 35 µM (inactive).

As for `Cc1ccc(C#N)c(SCC(=O)Nc2nccs2)n1`, the AC50 is > 35 µM (inactive).

Consider `Cc1ccc(C(=O)/C=C/C(=O)c2ccc(C)cc2)cc1`, for which the AC50 is > 35 µM (inactive).

As for `CCOc1ccc(NCc2cccn2-c2nnc(N3CCC(C(=O)NCCCN4CC(C)CC(C)C4)CC3)s2)cc1` (stereo unspecified), the AC50 was > 35 µM (inactive).

Consider `CC(C)(C)c1ccc(C(=O)Nc2ccc(O)c3c(=O)cc(-c4cccc(Cl)c4)oc23)cc1`, for which the AC50 is > 35 µM (inactive).

For the compound `CC1(C)C[C@H](O)[C@]2(CO)[C@H](O)C[C@]3(C)C(=CCC4[C@@]5(C)CC[C@H](O)C(C)(C)C5CC[C@]43C)[C@@H]2C1` (stereo partly specified), the AC50 was > 35 µM (inactive).

In the case of `Cc1c(C=O)c(C=O)c(C)n1Cc1ccccc1`, the AC50 is > 35 µM (inactive).

Regarding `C=C1/C=C(\C)[C@](C)(O)C[C@H](O)CC(=O)[C@H](O)[C@@H](O)[C@H](C)C[C@H](C)OC(=O)/C(C)=C/CC/C=C/[C@@H]2O[C@H]2C[C@H](C)C1`, the AC50 was > 35 µM (inactive).

Turning to `Cc1ccc(C=C2C(Cl)=C(Cl)C(Cl)=C2Cl)cc1`, the half-maximal activity concentration (AC50) was 12.9 µM.

As for `O=C(NC[C@H]1CCCO1)c1cccc2c1C(=O)c1ccc(-c3ccc(F)cc3OCc3ccccc3)cc1S2(=O)=O`, the AC50 was > 35 µM (inactive).

For the compound `Cc1cccc(Nc2nc(N)c([N+](=O)[O-])c(N3CCCC(C)C3)n2)c1` (stereo unspecified), the AC50 was > 35 µM (inactive).

Take `O=C1/C(=C/c2ccc(N3CCOCC3)o2)SC(=Nc2ccccc2)N1CCc1c[nH]c2ccccc12`: the AC50 is > 35 µM (inactive).

For the compound `O=C(NC1CCCCC1)c1cccc2c1C(=O)c1ccc(-c3ccc(OC(F)(F)F)cc3)cc1S2(=O)=O`, the AC50 was > 35 µM (inactive).

Consider `CCOCCCNC(=O)c1ccc2c(c1)N=C(CC)c1cc(Br)ccc1S2`, for which the AC50 is > 35 µM (inactive).

For the compound `CC(=O)Nc1ncnc2c1c(-c1ccc(Cl)cc1)nn2C(C)(C)C`, the AC50 was > 35 µM (inactive).

With `CCC1CCCCN1S(=O)(=O)c1ccc(NC(=O)c2nc(S(C)(=O)=O)ncc2Cl)cc1` (stereo unspecified), the AC50 is > 35 µM (inactive).

Turning to `CCc1ccccc1NC(=O)C(CC)Sc1nc2cc3c(cc2c(=O)n1Cc1ccco1)OCO3` (stereo unspecified), the AC50 was > 35 µM (inactive).

Turning to `COc1cc(CN2CCN(c3cc(C)ccc3C)CC2)ccc1O`, the AC50 was > 35 µM (inactive).

Consider `O=C(Nc1ccc2oc(-c3ccccc3Cl)nc2c1)c1cncc(Br)c1`, for which the AC50 is > 35 µM (inactive).

For the compound `CC(C)c1ccc2[nH]c(O)c(N=NC(=O)c3cccc(S(=O)(=O)Nc4ccc(Cl)cc4)c3)c2c1`, the AC50 is > 35 µM (inactive).

As for `Cc1ccc(S(=O)(=O)c2nnn3c2nc(Nc2cccc(C)c2)c2ccccc23)cc1`, the AC50 was > 35 µM (inactive).

As for `COCc1cc(C)nc(SCC(=O)Nc2nc(C)cs2)c1C#N`, the AC50 is > 35 µM (inactive).

As to `Cc1cc(NC(=O)CSc2nc3cc(Cl)ccc3c(=O)n2Cc2ccco2)no1`, the AC50 was > 35 µM (inactive).

Consider `Cc1ccc(Sc2c([N+](=O)[O-])c(=O)n(C)c3ccccc23)cc1`, for which the AC50 was > 35 µM (inactive).

With `COc1cc(/C=C(/C#N)c2nc3ccccc3[nH]2)ccc1OCC(=O)Nc1ccccc1C`, the AC50 was 3.01 µM.

As for `Cc1cc(C)n(-c2nc(Nc3ccccc3C)nc(-n3nc(C)cc3C)n2)n1`, the AC50 is > 35 µM (inactive).

Regarding `Cc1ccc(CS(=O)(=O)c2ncc(Cl)c(C(=O)Nc3nnc(C(C)C)s3)n2)cc1`, the AC50 is > 35 µM (inactive).

Consider `O=C1C2C3C=CC(CO)(O3)C2C(=O)N1c1ccc(-c2ccccc2)cc1` (stereo unspecified), for which the AC50 is > 35 µM (inactive).

Turning to `Cc1ccc(C(=O)/C=C\C(=O)c2ccc(C)cc2)cc1`, the AC50 is > 35 µM (inactive).

Turning to `COc1ccc(NC(=S)NC(NC(=O)/C=C/c2ccccc2)C(Cl)(Cl)Cl)cc1` (stereo unspecified), the AC50 was > 35 µM (inactive).

Regarding `CC(C)(C)C1CCc2onc(C(=O)Nc3cccc(O)c3)c2C1` (stereo unspecified), the AC50 was > 35 µM (inactive).

Turning to `CCn1c(SCC(=O)c2ccccc2)nnc1-c1cc2cc(Br)ccc2o1`, the AC50 was > 35 µM (inactive).

Consider `CC(=O)OC(C)(C)/C=C/C(=O)C(C)(O)C1[C@H](O)C[C@@]2(C)C3CC=C4C(CC[C@@H](O)C4(C)C)[C@]3(CO)C(=O)C[C@]12C` (stereo partly specified), for which the AC50 was > 35 µM (inactive).

In the case of `CC1=NNC(=O)/C1=C\c1cn(-c2ccccc2)nc1-c1cccs1`, the AC50 is > 35 µM (inactive).

As to `CC(C)CCN(C(=O)Cc1ccc(Cl)c(Cl)c1)c1c(N)n(Cc2ccccc2)c(=O)[nH]c1=O`, the half-maximal activity concentration (AC50) was 24.3 µM.

As to `COc1ccc(Oc2cc(NC(=O)c3nn(C)cc3[N+](=O)[O-])cc([N+](=O)[O-])c2)cc1`, the AC50 is > 35 µM (inactive).

In the case of `N#Cc1cccnc1N1CCN(C(=O)c2cccc3c2C(=O)c2ccc(-c4ccc(Cl)c(C(F)(F)F)c4)cc2S3(=O)=O)CC1`, the AC50 was > 35 µM (inactive).

Consider `O=C(N=Nc1c(O)[nH]c2ccc([N+](=O)[O-])cc12)c1cc(-c2ccccc2Cl)nc2ccccc12`, for which the AC50 was > 35 µM (inactive).

Consider `CN1C2CCC1/C(=C/c1ccccn1)C(=O)/C2=C\c1ccccn1`, for which the AC50 is > 35 µM (inactive).

For `COc1ccccc1-c1cn[nH]c1-c1ccc(OCc2ccccc2)cc1O`, the AC50 is > 35 µM (inactive).
